Assay results reported in ChEMBL document CHEMBL1150828, “Antimalarial, cytotoxic, and antifungal alkaloids from Duguetia hadrantha” (J Nat Prod, 2001).
≈ marks a conversion by molar mass, not a printed value. Calls of active or inactive are those of the source. No cut-off for these calls is given here.

Experiments:
Staphylococcus aureus [1] = assay: Antibacterial activity against methicillin-resistant Staphylococcus aureus ATCC 33591 after 48 hrs by modified well microplate assay; format: functional, organism-based
Procedure, shortened: (§1)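 ATCC strains (C. albicans B311 #90028, C. neoformans #90113, S. aureus #6535, MRSA #33591) were tested in a modified 96-well microplate protocol. […] Amphotericin B and rifampin served as positive controls and DMSO as the negative control.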

[2] = target: Intercellular adhesion molecule (ICAM-1), Integrin alpha-L/beta-2 (Homo sapiens) (UniProt P20701+P05362+P05107); assay: Inhibition of LFA1/ICAM1-mediated aggregation of TPA-stimulated human HL60 cells pretreated 10 mins before TPA challenge measured after 16 hrs of PMA addition by microscopy; format: cell-based; conditions: HL-60
Procedure, shortened: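 HL-60 cells at 1 × 10^6 cells/mL preincubated 10 min with sample, then PMA 10 ng/mL added; plates kept in CO2 incubator and aggregation scored microscopically 16 h after PMA; MIC reported; cytochalasin B, anti-LFA-1 and anti-ICAM-1 antibodies as positive controls.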

Cryptococcus neoformans [3] = assay: Antifungal activity against Cryptococcus neoformans ATCC 90113 after 48 hrs by modified well microplate assay; format: functional, organism-based; procedure, shortened: as §1
SK-MEL = assay: Cytotoxicity against human SK-MEL cells after 2 to 7 days by neutral red assay; format: functional, cell-based
Candida albicans [4] = assay: Antifungal activity against Candida albicans B311 after 48 hrs by modified well microplate assay; format: functional, organism-based; conditions: B311, 48 h; procedure, shortened: as §1
Plasmodium falciparum [5] = assay: Antimalarial activity after 48 hrs against chloroquine-resistant Plasmodium falciparum W2 as LDH activity by Makler method; format: functional, organism-based; conditions: W2, 48 h
Procedure, shortened: (§2)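 Parasite lactate dehydrogenase (pLDH) assay adapted from Makler, run in 96-well microplates on two P. falciparum clones, W-2 and D-6 (D-6 chloroquine-sensitive). Chloroquine and artemisinin were positive controls, with DMSO as the vehicle control.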

Staphylococcus aureus [6] = assay: Antibacterial activity against Staphylococcus aureus ATCC 6535 after 48 hrs by modified well microplate assay; format: functional, organism-based; procedure, shortened: as §1
KB = assay: Cytotoxicity against human KB cells after 2 to 7 days by neutral red assay; format: functional, cell-based
HL-60 = assay: Cytotoxicity against human HL60 cells after 16 hrs by XTT/PMS assay; conditions: HL-60, 16 h
[7] = Specific index, ratio of IC50 for human HL60 cells to MIC for LFA1/ICAM1 mediated aggregation in TPA-stimulated human HL60 cells; format: functional, HL-60
Procedure, shortened: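 Ratio of XTT IC50 in HL-60 cells (4 h XTT-PMS read after the aggregation assay) to the microscopic aggregation MIC of PMA (10 ng/mL)-stimulated HL-60 cells scored 16 h after PMA.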

Cryptococcus neoformans [8] = assay: Antifungal activity against Cryptococcus neoformans ATCC 90113; format: functional
[9] = Selectivity index, ratio of IC50 of african green monkey (Cercopithecus aethiops) Vero cells to IC50 for chloroquine-sensitive Plasmodium falciparum D6; format: toxicity, cell-based; conditions: read-out: Ratio IC50
SK-OV-3 = assay: Cytotoxicity against human SKOV3 cells after 2 to 7 days by neutral red assay; format: functional, cell-based
Plasmodium falciparum [10] = assay: Antimalarial activity after 48 hrs against chloroquine-sensitive Plasmodium falciparum D6 as LDH activity by Makler method; format: functional, organism-based; conditions: D6, 48 h; procedure, shortened: as §2
BT-549 = assay: Cytotoxicity against human BT549 cells after 2 to 7 days by neutral red assay; format: functional, cell-based
[11] = Selectivity index, ratio of IC50 of african green monkey (Cercopithecus aethiops) Vero cells to IC50 for chloroquine-resistant Plasmodium falciparum W2; format: toxicity, cell-based; conditions: read-out: Ratio IC50
Plasmodium falciparum [12] = assay: Antimalarial activity against chloroquine-sensitive Plasmodium falciparum D6; format: functional, organism-based
Procedure, shortened: (§3)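 In vitro antimalarial screen using the parasite lactate dehydrogenase (pLDH) assay, adapted from Makler et al. and run in 96-well microplates. Two P. falciparum clones were tested: W-2 (chloroquine-resistant) and D-6 (chloroquine-sensitive). Chloroquine and artemisinin served as positive controls and DMSO as the vehicle (negative) control. IC50 values were reported.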

Plasmodium falciparum [13] = assay: Antimalarial activity against chloroquine-resistant Plasmodium falciparum W2; format: functional, organism-based; procedure, shortened: as §3
[14] = Specific index, ratio of IC50 for human HL60 cells to IC50 for LFA1/ICAM1-mediated CFSE-labeled TPA-stimulated human HL60 cell adhesion to ICAM1 expressing human HeLa cells
Procedure, shortened: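 Index = HL-60 XTT IC50 / adhesion IC50. XTT: HL-60 at 1 × 10^6 cells/mL, sample 10 min, then PMA 10 ng/mL for 16 h; then XTT 1 mg/mL with 25 µM PMS for 4 h at 37 °C, A450 (ref 630). Adhesion: CFSE-labeled HL-60 on confluent HeLa monolayers, PMA 50 ng/mL, 45 min at 37 °C; nonadherent cells washed off, remainder lysed in 1% Triton X-100, fluorescence ex 496/em 519 nm.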

[15] = target: Intercellular adhesion molecule (ICAM-1), Integrin alpha-L/beta-2 (Homo sapiens, UniProt P05107+P05362+P20701); assay: Inhibition of LFA1/ICAM1-mediated CFSE-labeled TPA-stimulated human HL60 cell adhesion to ICAM1 expressing human HeLa cells after 45 mins by fluorescence analysis; format: cell-based
Procedure, shortened: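 CFSE-labelled HL-60 cells plus sample added onto confluent ICAM-1-expressing HeLa monolayers with PMA 50 ng/mL; 45 min at 37 °C in CO2 incubator; nonadherent cells washed off, remainder lysed in 1% Triton X-100; fluorescence at ex 496/em 519 nm; anti-ICAM-1 antibody and cytochalasin B positive controls.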

Candida albicans [16] = assay: Antifungal activity against Candida albicans B311; format: functional
[17] = Staphylococcus aureus, ATCC 33591, 48 h, read-out: IC50
[18] = Cryptococcus neoformans, ATCC 90113, 48 h
[19] = Cryptococcus neoformans, ATCC 90113, 48 h, read-out: IC50
[20] = Staphylococcus aureus, ATCC 6535, 48 h
[21] = Staphylococcus aureus, ATCC 6535, 48 h, read-out: IC50
[22] = Homo sapiens, KB, read-out: IC50
[23] = Homo sapiens, BT-549, read-out: IC50
[24] = Staphylococcus aureus, ATCC 33591, 48 h

Chain of Intercellular adhesion molecule (ICAM-1), Integrin alpha-L/beta-2 (P20701 whole entry): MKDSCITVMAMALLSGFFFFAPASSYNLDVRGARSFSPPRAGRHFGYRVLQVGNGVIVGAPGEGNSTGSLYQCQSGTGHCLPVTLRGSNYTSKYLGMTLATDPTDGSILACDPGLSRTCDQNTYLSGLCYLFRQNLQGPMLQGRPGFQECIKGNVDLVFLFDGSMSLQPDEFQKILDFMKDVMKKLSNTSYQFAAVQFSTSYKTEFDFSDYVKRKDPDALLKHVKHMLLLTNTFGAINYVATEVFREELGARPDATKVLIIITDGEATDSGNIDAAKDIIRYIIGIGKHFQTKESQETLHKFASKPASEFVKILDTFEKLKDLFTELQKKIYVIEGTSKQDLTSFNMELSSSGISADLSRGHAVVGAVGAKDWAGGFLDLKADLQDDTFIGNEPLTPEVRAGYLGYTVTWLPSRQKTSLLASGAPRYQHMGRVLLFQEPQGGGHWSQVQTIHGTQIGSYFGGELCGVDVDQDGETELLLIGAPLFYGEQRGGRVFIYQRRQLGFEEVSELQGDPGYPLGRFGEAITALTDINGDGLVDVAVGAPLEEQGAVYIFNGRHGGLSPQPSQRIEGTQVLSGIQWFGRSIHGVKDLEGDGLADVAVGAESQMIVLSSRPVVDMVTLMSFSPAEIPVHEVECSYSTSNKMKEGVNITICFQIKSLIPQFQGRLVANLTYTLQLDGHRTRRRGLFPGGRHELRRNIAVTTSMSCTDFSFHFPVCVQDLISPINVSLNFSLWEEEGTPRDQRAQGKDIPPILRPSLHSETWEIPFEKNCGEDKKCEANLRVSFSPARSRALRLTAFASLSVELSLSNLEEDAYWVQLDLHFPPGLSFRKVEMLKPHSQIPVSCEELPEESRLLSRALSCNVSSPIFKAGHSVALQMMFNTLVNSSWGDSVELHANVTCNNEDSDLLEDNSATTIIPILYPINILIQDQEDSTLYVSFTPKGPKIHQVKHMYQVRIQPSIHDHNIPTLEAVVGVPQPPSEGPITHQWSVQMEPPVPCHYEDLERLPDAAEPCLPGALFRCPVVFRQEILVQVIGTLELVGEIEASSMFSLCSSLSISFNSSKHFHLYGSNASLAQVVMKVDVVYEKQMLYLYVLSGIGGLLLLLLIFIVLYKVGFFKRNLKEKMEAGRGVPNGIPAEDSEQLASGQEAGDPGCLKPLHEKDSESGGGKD
Chain of Intercellular adhesion molecule (ICAM-1), Integrin alpha-L/beta-2 (P05362 whole entry): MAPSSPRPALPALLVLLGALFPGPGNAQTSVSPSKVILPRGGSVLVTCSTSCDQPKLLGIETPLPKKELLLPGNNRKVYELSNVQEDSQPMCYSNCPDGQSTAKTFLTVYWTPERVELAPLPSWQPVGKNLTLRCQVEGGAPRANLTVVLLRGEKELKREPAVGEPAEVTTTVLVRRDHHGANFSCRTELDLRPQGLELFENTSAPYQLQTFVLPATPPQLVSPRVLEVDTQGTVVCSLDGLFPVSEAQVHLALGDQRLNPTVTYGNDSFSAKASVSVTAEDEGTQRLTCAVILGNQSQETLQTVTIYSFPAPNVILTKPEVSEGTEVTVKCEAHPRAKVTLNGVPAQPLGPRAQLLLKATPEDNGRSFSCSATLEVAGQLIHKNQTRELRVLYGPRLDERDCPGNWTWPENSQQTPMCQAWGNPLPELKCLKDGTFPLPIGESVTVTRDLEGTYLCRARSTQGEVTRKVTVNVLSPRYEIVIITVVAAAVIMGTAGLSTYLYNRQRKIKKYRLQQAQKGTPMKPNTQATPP
Chain of Intercellular adhesion molecule (ICAM-1), Integrin alpha-L/beta-2 (P05107 whole entry): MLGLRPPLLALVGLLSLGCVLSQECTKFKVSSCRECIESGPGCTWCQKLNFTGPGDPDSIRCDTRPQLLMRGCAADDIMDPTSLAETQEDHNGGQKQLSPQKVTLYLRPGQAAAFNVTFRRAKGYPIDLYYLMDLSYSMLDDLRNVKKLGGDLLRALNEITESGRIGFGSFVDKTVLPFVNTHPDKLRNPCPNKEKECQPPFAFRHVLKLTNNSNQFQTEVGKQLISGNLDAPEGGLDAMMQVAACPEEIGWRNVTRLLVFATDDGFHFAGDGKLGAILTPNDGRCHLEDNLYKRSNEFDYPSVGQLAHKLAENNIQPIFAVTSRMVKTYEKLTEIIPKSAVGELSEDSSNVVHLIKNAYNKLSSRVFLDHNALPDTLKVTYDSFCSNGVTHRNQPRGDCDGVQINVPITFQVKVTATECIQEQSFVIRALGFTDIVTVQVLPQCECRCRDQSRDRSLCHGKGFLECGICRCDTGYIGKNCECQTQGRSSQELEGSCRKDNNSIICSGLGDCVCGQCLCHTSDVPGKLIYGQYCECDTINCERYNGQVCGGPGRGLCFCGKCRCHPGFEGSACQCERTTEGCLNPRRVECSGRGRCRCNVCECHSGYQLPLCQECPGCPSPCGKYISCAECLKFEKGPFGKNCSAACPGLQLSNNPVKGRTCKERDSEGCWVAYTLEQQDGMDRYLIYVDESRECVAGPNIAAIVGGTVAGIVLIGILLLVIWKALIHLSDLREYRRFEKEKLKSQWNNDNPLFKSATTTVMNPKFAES

SMILES	MIC [2]	IC50 (Cryptococcus neoformans [3]; [19])	IC50 (SK-MEL)	IC50 (Candida albicans [4])	MIC (Candida albicans [4])	IC50 (Plasmodium falciparum [5])	IC50 (HL-60)	selectivity ratio [9]	IC50 (SK-OV-3)	IC50 (Plasmodium falciparum [10])	selectivity ratio [11]	IC50 (KB; [22])	IC50 (BT-549; [23])	also measured
COc1cnc2c3c(nccc13)C(=O)c1ccccc1-2	12.5 µg/mL (≈ 47.7 µM)	0.65 µg/mL (≈ 2.48 µM)	> 10 µg/mL	3 µg/mL (≈ 11.4 µM)	20 µg/mL (≈ 76.3 µM)	0.095 µg/mL (≈ 0.362 µM)	7.2 µg/mL (≈ 27.5 µM)	> 17	> 10 µg/mL	0.28 µg/mL (≈ 1.07 µM)	> 50			IC50 (Staphylococcus aureus [1]; [17]): 20 µg/mL (≈ 76.3 µM); MIC (Cryptococcus neoformans [3]; [18]): 3.12 µg/mL (≈ 11.9 µM); MIC (Staphylococcus aureus [6]; [20]): 25 µg/mL (≈ 95.3 µM); IC50 (Staphylococcus aureus [6]; [21]): 15 µg/mL (≈ 57.2 µM); IC50 (KB; kb): Not Active; Ratio [7]: 0.6; MIC (Cryptococcus neoformans [8]): 0.78 µg/mL (≈ 2.97 µM); IC50 (BT-549; bt-549): Not Active
COc1c2c3c(ccnc3c3ccccc13)C(=O)C(=O)N2C		50 µg/mL (≈ 171 µM)	2 µg/mL (≈ 6.84 µM)	9 µg/mL (≈ 30.8 µM)	50 µg/mL (≈ 171 µM)	0.28 µg/mL (≈ 0.958 µM)		> 8.7	5 µg/mL (≈ 17.1 µM)	0.55 µg/mL (≈ 1.88 µM)	> 17	> 10 µg/mL	> 10 µg/mL	IC50 (Staphylococcus aureus [1]): Not Active; MIC (Staphylococcus aureus [1]): inactive; IC50 (Staphylococcus aureus [6]): Not Active; MIC (Staphylococcus aureus [6]): inactive
C[C@@H]1[C@H](O)[C@@H](C)/C=C/C=C/C=C/C=C/C=C/C=C/C=C/[C@H](O[C@@H]2O[C@H](C)[C@@H](O)[C@H](N)[C@@H]2O)C[C@@H]2O[C@](O)(C[C@@H](O)C[C@@H](O)[C@H](O)CC[C@@H](O)C[C@@H](O)CC(=O)O[C@H]1C)C[C@H](O)[C@H]2C(=O)O [AMPHOTERICIN B]		0.045 µg/mL (≈ 0.0487 µM)		0.011 µg/mL (≈ 0.0119 µM)	0.02 µg/mL (≈ 0.0216 µM)									IC50 (Staphylococcus aureus [1]): Not Active; MIC (Staphylococcus aureus [1]): inactive; MIC (Cryptococcus neoformans [3]; [18]): 0.156 µg/mL (≈ 0.169 µM); IC50 (Staphylococcus aureus [6]): Not Active; MIC (Staphylococcus aureus [6]): inactive
C[C@@H]1CC[C@H]2[C@@H](C)C(=O)O[C@@H]3O[C@@]4(C)CC[C@@H]1[C@]32OO4 [ARTEMISININ]						0.0044 µg/mL (≈ 0.0156 µM)		> 952		0.005 µg/mL (≈ 0.0177 µM)	> 1080			IC50 (Plasmodium falciparum [12]): 0.0018 µg/mL (≈ 0.00638 µM); IC50 (Plasmodium falciparum [13]): 0.0005 µg/mL (≈ 0.00177 µM)
C=C1[C@@H](C)[C@H]2[C@H](Cc3ccccc3)NC(=O)[C@]23OC(=O)/C=C/[C@H](O)CCC[C@@H](C)C/C=C/[C@H]3[C@@H]1O [CYTOCHALASIN B]	0.39 µg/mL (≈ 0.813 µM)						> 30 µg/mL							Ratio [7]: 76.9; Ratio IC50 [14]: >120; IC50 [15]: 521 nM
COc1cccc2c1C(=O)c1c(O)c3c(c(O)c1C2=O)C[C@@](O)(C(=O)CO)C[C@@H]3O[C@H]1C[C@H](N)[C@H](O)[C@H](C)O1 [DOXORUBICIN]			< 1.1 µg/mL						< 1.1 µg/mL			< 1.1 µg/mL	< 1.1 µg/mL	
O=c1[nH]cc(F)c(=O)[nH]1 [FLUOROURACIL]			6.3 µg/mL (≈ 48.4 µM)						> 10 µg/mL			> 10 µg/mL		IC50 (BT-549; bt-549): Not Active
COc1ccc2c(OC)c3c4c(ccnc4c2c1)C(=O)C(=O)N3C [HADRANTHINE A]			> 10 µg/mL	4.5 µg/mL (≈ 14 µM)	20 µg/mL (≈ 62.1 µM)	0.12 µg/mL (≈ 0.372 µM)		> 40	> 10 µg/mL	0.12 µg/mL (≈ 0.372 µM)	> 40		> 10 µg/mL	IC50 (Staphylococcus aureus [1]): Not Active; MIC (Staphylococcus aureus [1]): inactive; IC50 (Cryptococcus neoformans [3]): Not Active; MIC (Cryptococcus neoformans [3]): inactive; IC50 (Staphylococcus aureus [6]): Not Active; MIC (Staphylococcus aureus [6]): inactive; IC50 (KB; kb): Not Active
COc1c2c3c(ccnc3c3ccccc13)C(=O)C(=O)N2 [HADRANTHINE B]	4.2 µg/mL (≈ 15.1 µM)		3 µg/mL (≈ 10.8 µM)				> 12.5 µg/mL		3.6 µg/mL (≈ 12.9 µM)			6.4 µg/mL (≈ 23 µM)	6.6 µg/mL (≈ 23.7 µM)	Ratio IC50 [7]: 3
CO[C@H]1/C=C/O[C@@]2(C)Oc3c(C)c(O)c4c(O)c(c(/C=N/N5CCN(C)CC5)c(O)c4c3C2=O)NC(=O)/C(C)=C\C=C\[C@H](C)[C@H](O)[C@@H](C)[C@@H](O)[C@@H](C)[C@H](OC(C)=O)[C@@H]1C [RIFAMPIN]														MIC (Staphylococcus aureus [1]; [24]): 0.312 µg/mL (≈ 0.38 µM); IC50 (Staphylococcus aureus [1]; [17]): 0.0025 µg/mL (≈ 0.00304 µM); MIC (Staphylococcus aureus [6]; [20]): 0.02 µg/mL (≈ 0.0243 µM); IC50 (Staphylococcus aureus [6]; [21]): 0.01 µg/mL (≈ 0.0122 µM)
O=C1c2ccccc2-c2nccc3ccnc1c23 [SAMPANGINE]	< 0.15 µg/mL	0.15 µg/mL (≈ 0.646 µM)	0.37 µg/mL (≈ 1.59 µM)	0.15 µg/mL (≈ 0.646 µM)	0.39 µg/mL (≈ 1.68 µM)	0.068 µg/mL (≈ 0.293 µM)	2 µg/mL (≈ 8.61 µM)	> 11	4.1 µg/mL (≈ 17.7 µM)	0.42 µg/mL (≈ 1.81 µM)	> 70	5.3 µg/mL (≈ 22.8 µM)	6.4 µg/mL (≈ 27.6 µM)	MIC (Staphylococcus aureus [1]; [24]): 12.5 µg/mL (≈ 53.8 µM); IC50 (Staphylococcus aureus [1]; [17]): 9 µg/mL (≈ 38.8 µM); MIC (Cryptococcus neoformans [3]; [18]): 0.78 µg/mL (≈ 3.36 µM); IC50 (Staphylococcus aureus [6]; [21]): 5.5 µg/mL (≈ 23.7 µM); Ratio [7]: >13.3; Ratio IC50 [14]: <0.2; MIC (Candida albicans [16]): 1.56 µg/mL (≈ 6.72 µM); IC50 [15]: > 43100 nM
